From ChEMBL document CHEMBL1131236, “Antitumor agents. 185. Synthesis and biological evaluation of tridemethylthiocolchicine analogues as novel topoisomerase II inhibitors” (J Med Chem, 1998)
≈ marks a conversion by molar mass, not a printed value.

Tests used:
SK-MEL-2 [1] = assay: In vitro growth inhibition of SK-MEL-2, malignant melanoma.; assay type: functional, cell-based; conditions: Homo sapiens
In short: (§1)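 Human tumor lines screened in-house: KB, A549, MCF-7, CAKI-1 and SK-MEL-2. Read-out was SRB staining with absorbance at 562 nm.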

Tubulin = assay type: protein-complex assay
MCF7 [2] = assay: In vitro growth inhibition of MCF-7, breast adenocarcinoma.; assay type: functional, cell-based; conditions: Homo sapiens; in short: as §1
A549 [3] = assay: In vitro percent inhibition of A549, lung carcinoma.; assay type: functional, Homo sapiens
SK-MEL-2 [4] = assay: In vitro percent inhibition of SK-MEL-2 cells, malignant melanoma.; assay type: functional, Homo sapiens; design: concentration or dose not given beside the values
CAKI-1 [5] = assay: In vitro percent inhibition of CAKI-1, Kidney carcinoma; assay type: functional, Homo sapiens; design: concentration or dose not given beside the values
A549 [6] = assay: In vitro growth inhibition of A549, lung carcinoma.; assay type: functional, cell-based; conditions: Homo sapiens; in short: as §1
DNA topoisomerase II [7] = target: T1, DNA topoisomerase II (Homo sapiens, UniProt P11388+Q02880); assay: In vitro inhibitory activity at 100 uM against topoisomerase II measured as ATP-dependent unknotting of P4 DNA compared to enzyme and DNA control.; assay type: protein assay
[8] = target: T2, DNA topoisomerase 1 (Homo sapiens) (UniProt P11387); assay: In vitro inhibitory activity at 100 uM against topoisomerase I measured as ATP-independent relaxation of supercoiled plasmid DNA compared to enzyme and DNA control.
T2 sequence (whole entry): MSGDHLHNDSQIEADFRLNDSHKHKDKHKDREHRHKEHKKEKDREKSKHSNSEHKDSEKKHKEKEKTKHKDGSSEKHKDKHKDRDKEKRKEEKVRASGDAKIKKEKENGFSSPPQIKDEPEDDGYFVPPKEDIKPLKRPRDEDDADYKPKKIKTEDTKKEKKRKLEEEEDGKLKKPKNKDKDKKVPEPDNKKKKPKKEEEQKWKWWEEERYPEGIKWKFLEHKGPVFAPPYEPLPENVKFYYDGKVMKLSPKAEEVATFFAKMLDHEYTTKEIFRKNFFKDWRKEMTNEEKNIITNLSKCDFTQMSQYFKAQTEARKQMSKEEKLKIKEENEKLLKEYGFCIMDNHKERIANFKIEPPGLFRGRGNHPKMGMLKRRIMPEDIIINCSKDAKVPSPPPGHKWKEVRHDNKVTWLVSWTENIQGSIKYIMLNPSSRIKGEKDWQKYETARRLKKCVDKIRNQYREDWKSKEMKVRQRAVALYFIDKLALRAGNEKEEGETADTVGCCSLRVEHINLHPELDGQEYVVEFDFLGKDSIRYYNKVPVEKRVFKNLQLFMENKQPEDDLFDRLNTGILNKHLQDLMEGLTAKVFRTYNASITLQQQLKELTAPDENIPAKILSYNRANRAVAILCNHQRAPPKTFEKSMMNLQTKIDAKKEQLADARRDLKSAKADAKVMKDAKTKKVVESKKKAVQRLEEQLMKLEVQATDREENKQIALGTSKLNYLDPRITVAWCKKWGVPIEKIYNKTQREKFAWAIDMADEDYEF

CAKI-1 [9] = assay: In vitro growth inhibition of CAKI-1, Kidney carcinoma; assay type: functional, cell-based; conditions: Homo sapiens; in short: as §1
KB = assay: In vitro growth inhibition of KB, epidermoid carcinoma of the nasopharynx.; assay type: functional, cell-based; conditions: Homo sapiens; in short: as §1
MCF7 [10] = assay: In vitro percent inhibition of MCF-7, breast adenocarcinoma.; assay type: functional, Homo sapiens
DNA topoisomerase II [11] = target: T1, DNA topoisomerase II; assay: (§2) In vitro activity against mammalian topoisomerase II measured as ATP-dependent unknotting of P4 DNA compared to enzyme and DNA control; assay type: protein assay
In short: (§3)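 Topo II inhibition read as ATP-dependent unknotting of P4 DNA, compared with enzyme-only and DNA-only control reactions.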

A549 [12] = assay: In vitro growth inhibition of A549, lung carcinoma; assay type: functional, cell-based; conditions: Homo sapiens; in short: as §1
A549 [13] = assay: In vitro percent inhibition of A549, lung carcinoma; assay type: functional, Homo sapiens
[14] = target: T2, DNA topoisomerase 1 (Homo sapiens); assay: In vitro inhibition against topoisomerase I activity Measured as ATP independent relaxation of supercoiled plasmid DNA compared to enzyme and DNA control reaction relative to Camptothecin (100 uM)
In short: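 Topo I inhibition read as ATP-independent relaxation of supercoiled plasmid DNA, compared with enzyme and DNA control reactions. Camptothecin at 100 μM was the positive control.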

SK-MEL-2 [15] = assay: In vitro growth inhibition of SK-MEL-2, malignant melanoma; assay type: functional, cell-based; conditions: Homo sapiens; in short: as §1
CAKI-1 [16] = assay: In vitro percent inhibition of growth of CAKI-1, Kidney carcinoma; assay type: functional, Homo sapiens
DNA topoisomerase II [17] = target: T1, DNA topoisomerase II; assay: as §2; assay type: protein assay; conditions: concentration not given here; in short: as §3
SK-MEL-2 [18] = assay: In vitro percent inhibition of growth of SK-MEL-2, malignant melanoma; assay type: functional, Homo sapiens
CAKI-1 [19] = assay: In vitro percent inhibition of CAKI-1, Kidney carcinoma; Range 12-38; assay type: functional, Homo sapiens
MCF7 [20] = assay: In vitro percent inhibition of MCF-7, breast adenocarcinoma.; Range 23-48; assay type: functional, Homo sapiens
A549 [21] = assay: In vitro percent inhibition of A549, lung carcinoma.; Range 18-43
SK-MEL-2 [22] = assay: In vitro percent inhibition of SK-MEL-2 cells, malignant melanoma.; Range 26-41; assay type: functional, Homo sapiens

SMILES | EC50 (SK-MEL-2 [1]) [µg/mL] | IC50 (Tubulin) [µM] | EC50 (MCF7 [2]) [µg/mL] | EC50 (A549 [6]) [µg/mL] | inhibition (DNA topoisomerase II [7]) [%] | inhibition [8] [%] | EC50 (KB) [µg/mL] | Inhibition (CAKI-1 [5]) [%] | EC50 (CAKI-1 [9]) [µg/mL] | also measured
COc1cc2c(c(O)c1O)-c1ccc(SC)c(=O)cc1[C@@H](NC(C)=O)CC2 | – | – | – | – | – | – | – | – | – | IC50 (DNA topoisomerase II [11]): > 150 µM
CSc1ccc2c(cc1=O)[C@@H](NC(=O)c1ccc(N)cc1)CCc1cc(O)c(O)c(O)c1-2 | – | – | – | – | 100 | 0 | – | – | – | –
Br.CSc1ccc2c(cc1=O)[C@@H](NC(=O)c1ccc(N)cc1)CCc1cc(O)c(O)c(O)c1-2 | > 19.5 | > 40 | 10.7 | 9.7 | – | – | 4.8 | 37 | > 19.5 | Inhibition (SK-MEL-2 [4]): 42%
CSc1ccc2c(cc1=O)[C@@H](NC(=O)c1cc([N+](=O)[O-])cc([N+](=O)[O-])c1)CCc1cc(O)c(O)c(O)c1-2 | – | > 40 | – | – | 100 | 0 | – | – | – | –
CSc1ccc2c(cc1=O)[C@@H](NC(=O)c1ccccc1[N+](=O)[O-])CCc1cc(O)c(O)c(O)c1-2 | – | > 40 | – | – | 100 | 0 | – | – | – | –

Further lines, with some results ahead:

EC50 (SK-MEL-2 [1]) [µg/mL] | IC50 (Tubulin) [µM] | EC50 (MCF7 [2]) [µg/mL] | EC50 (A549 [6]) [µg/mL] | inhibition (DNA topoisomerase II [7]) [%] | inhibition [8] [%] | EC50 (KB) [µg/mL] | SMILES | Inhibition (CAKI-1 [5]) [%] | EC50 (CAKI-1 [9]) [µg/mL] | also measured
> 9.6 | > 40 | 8.6 (≈ 17.8 µM) | > 9.6 | 100 | 100 | 9.6 (≈ 19.9 µM) | CSc1ccc2c(cc1=O)[C@@H](NC(=O)c1cc(O)c(O)c(O)c1)CCc1cc(O)c(O)c(O)c1-2 | 29 | > 9.6 | Inhibition (A549 [3]): 30%; Inhibition (SK-MEL-2 [4]): 30%
> 9.6 | > 40 | > 9.6 | > 9.6 | 100 | < 100 | 7.7 (≈ 16 µM) | CSc1ccc2c(cc1=O)[C@@H](NC(=O)c1ccc([N+](=O)[O-])cc1)CCc1cc(O)c(O)c(O)c1-2 | 20 | > 9.6 | Inhibition (A549 [3]): 36%; Inhibition (SK-MEL-2 [4]): 0%; Inhibition (MCF7 [10]): 38%
27.6 (≈ 40 µM) | > 40 | > 27.6 | – | 0 | 0 | 25.5 (≈ 36.9 µM) | CSc1ccc2c(cc1=O)[C@@H](NC(=O)c1ccc([N+](=O)[O-])cc1)CCc1cc(OC(=O)C(C)C)c(OC(=O)C(C)C)c(OC(=O)C(C)C)c1-2 | 17 | > 27.6 | EC50 (A549 [12]): > 27.6 µg/mL; Inhibition (MCF7 [10]): 43%; Inhibition (A549 [13]): 19%
– | > 40 | 13.1 (≈ 20 µM) | 24.2 (≈ 37 µM) | – | – | 6.5 (≈ 9.93 µM) | COC(=O)Oc1cc2c(c(OC(=O)OC)c1OC(=O)OC)-c1ccc(SC)c(=O)cc1[C@@H](NC(=O)c1ccc([N+](=O)[O-])cc1)CC2 | – | > 26.2 | inhibition [14]: 0%; EC50 (SK-MEL-2 [15]): > 26.2 µg/mL; Inhibition (CAKI-1 [16]): 38%; inhibition (DNA topoisomerase II [17]): 0%; Inhibition (SK-MEL-2 [18]): 44%
– | > 40 | – | – | 100 | 0 | – | CSc1ccc2c(cc1=O)[C@@H](NC(=O)c1cccc([N+](=O)[O-])c1)CCc1cc(O)c(O)c(O)c1-2 | – | – | –
– | > 40 | – | – | 100 | 0 | – | CSc1ccc2c(cc1=O)[C@@H](NC(=O)c1ccc(Cl)cc1)CCc1cc(O)c(O)c(O)c1-2 | – | – | –
> 0.3 | > 40 | > 0.15 | > 0.15 | 0 | 0 | 2.7 (≈ 4.45 µM) | CSc1ccc2c(cc1=O)[C@@H](NC(=O)c1ccc([N+](=O)[O-])cc1)CCc1cc(OC(C)=O)c(OC(C)=O)c(OC(C)=O)c1-2 | – | > 0.3 | Inhibition (CAKI-1 [19]): 12%; Inhibition (MCF7 [20]): 23%; Inhibition (A549 [21]): 18%; Inhibition (SK-MEL-2 [22]): 26%
